Laboratory results from ChEMBL document CHEMBL4689842, “EUbOPEN Chemogenomics Library wave 1” (2021).

Experiments:
Format in all cases: toxicity, cell-based
[1] = tested on: HEK-293T; test: Incucyte cell viability with HEK293T; details: human, 10 µM, compound concentration 10 uM; note: filed as whole numbers so only -1 and 0 and 1 occur
[2] = tested on: U2OS; test: Multiplex assay against U2OS; details: human
Procedure, shortened: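 Values for tubulin, mitochondrial-mass and membrane-permeability phenotypes are per cents of cells with healthy nuclei. These cells were identified by CellPathfinder machine-learning gating of live cells that had been stained at seeding with Hoechst33342, BioTracker Green Microtubule Cytoskeleton Dye, MitoTracker Red and Annexin V Alexa Fluor 680 and imaged on a CQ1 microscope at 37°C and 5% CO2 after compound addition. The gating first set Hoechst high-intensity objects apart from normal cells, then split normal cells into healthy, pyknosed or fragmented nuclei, and pyknosed cells into mitotic or apoptotic.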

[3] = tested on: U2OS; test: Incucyte cell viability with U2OS; details: human, 10 µM, compound concentration 10 uM; note: filed as whole numbers so only -1 and 0 and 1 occur
[4] = 0 h, replicate number 1, timepoint 0 hours
[5] = 12 h, replicate number 1, timepoint 12 hours
[6] = 18 h, replicate number 1, timepoint 18 hours
[7] = 24 h, replicate number 1, timepoint 24 hours
[8] = 12 h, 1 µM, compound concentration 1 uM, replicate 1
[9] = 12 h, 1 µM, compound concentration 1 uM, replicate 2
[10] = 12 h, 10 µM, compound concentration 10 uM, replicate 1
[11] = 12 h, 10 µM, compound concentration 10 uM, replicate 2
[12] = 24 h, 1 µM, compound concentration 1 uM, replicate 1
[13] = 24 h, 1 µM, compound concentration 1 uM, replicate 2
[14] = 24 h, 10 µM, compound concentration 10 uM, replicate 1
[15] = 24 h, 10 µM, compound concentration 10 uM, replicate 2
[16] = 48 h, 1 µM, compound concentration 1 uM, replicate 1
[17] = 48 h, 1 µM, compound concentration 1 uM, replicate 2
[18] = 48 h, 10 µM, compound concentration 10 uM, replicate 1
[19] = 48 h, 10 µM, compound concentration 10 uM, replicate 2

CCCn1c(=O)c2[nH]c(C34CC5CC(CC3C5)C4)nc2n(CCC)c1=O [ROLOFYLLINE]
Growth Rate [1, 4]: 0
Growth Rate ([1]; 6 h, replicate number 1, timepoint 6 hours): 0
Growth Rate [1, 5]: 0
Growth Rate [1, 6]: 0
Growth Rate [1, 7]: 0
Population Apoptotic (%) [2, 8]: 50%
Population Fragmented Nuclei (%) [2, 8]: 14%
Population Healthy Nuclei (%) [2, 8]: 77%
Population Hoechst High Intensity Objects (%) [2, 8]: 7%
Population Membrane Permeable-Phenotype (%) [2, 8]: 9%
Population Mitochondria Different-Phenotype (%) [2, 8]: 8%
Population Mitotic Cells (%) [2, 8]: 50%
Population Normal (%) [2, 8]: 92%
Population Pyknosed Nuclei (%) [2, 8]: 8%
Population Tubulin-Different-Phenotype (%) [2, 8]: 18%
Total Cell Count [2, 8]: 123
Population Apoptotic (%) [2, 9]: 71%
Population Fragmented Nuclei (%) [2, 9]: 4%
Population Healthy Nuclei (%) [2, 9]: 88%
Population Hoechst High Intensity Objects (%) [2, 9]: 3%
Population Membrane Permeable-Phenotype (%) [2, 9]: 12%
Population Mitochondria Different-Phenotype (%) [2, 9]: 15%
Population Mitotic Cells (%) [2, 9]: 28%
Population Normal (%) [2, 9]: 96%
Population Pyknosed Nuclei (%) [2, 9]: 7%
Population Tubulin-Different-Phenotype (%) [2, 9]: 20%
Total Cell Count [2, 9]: 81
Population Apoptotic (%) [2, 10]: 58%
Population Fragmented Nuclei (%) [2, 10]: 7%
Population Healthy Nuclei (%) [2, 10]: 76%
Population Hoechst High Intensity Objects (%) [2, 10]: 13%
Population Membrane Permeable-Phenotype (%) [2, 10]: 32%
Population Mitochondria Different-Phenotype (%) [2, 10]: 80%
Population Mitotic Cells (%) [2, 10]: 41%
Population Normal (%) [2, 10]: 86%
Population Pyknosed Nuclei (%) [2, 10]: 17%
Population Tubulin-Different-Phenotype (%) [2, 10]: 97%
Population Apoptotic (%) [2, 11]: 55%
Population Fragmented Nuclei (%) [2, 11]: 13%
Population Healthy Nuclei (%) [2, 11]: 74%
Population Hoechst High Intensity Objects (%) [2, 11]: 3%
Population Membrane Permeable-Phenotype (%) [2, 11]: 46%
Population Mitochondria Different-Phenotype (%) [2, 11]: 73%
Population Mitotic Cells (%) [2, 11]: 44%
Population Normal (%) [2, 11]: 96%
Population Pyknosed Nuclei (%) [2, 11]: 12%
Population Tubulin-Different-Phenotype (%) [2, 11]: 100%
Total Cell Count [2, 11]: 99
Population Apoptotic (%) [2, 12]: 50%
Population Fragmented Nuclei (%) [2, 12]: 9%
Population Healthy Nuclei (%) [2, 12]: 74%
Population Hoechst High Intensity Objects (%) [2, 12]: 2%
Population Membrane Permeable-Phenotype (%) [2, 12]: 5%
Population Mitochondria Different-Phenotype (%) [2, 12]: 5%
Population Mitotic Cells (%) [2, 12]: 50%
Population Normal (%) [2, 12]: 97%
Population Pyknosed Nuclei (%) [2, 12]: 15%
Population Tubulin-Different-Phenotype (%) [2, 12]: 10%
Total Cell Count [2, 12]: 136
Population Apoptotic (%) [2, 13]: 40%
Population Fragmented Nuclei (%) [2, 13]: 7%
Population Healthy Nuclei (%) [2, 13]: 88%
Population Hoechst High Intensity Objects (%) [2, 13]: 5%
Population Membrane Permeable-Phenotype (%) [2, 13]: 6%
Population Mitochondria Different-Phenotype (%) [2, 13]: 11%
Population Mitotic Cells (%) [2, 13]: 60%
Population Normal (%) [2, 13]: 94%
Population Pyknosed Nuclei (%) [2, 13]: 4%
Population Tubulin-Different-Phenotype (%) [2, 13]: 15%
Total Cell Count [2, 13]: 83
Population Apoptotic (%) [2, 14]: 60%
Population Fragmented Nuclei (%) [2, 14]: 13%
Population Healthy Nuclei (%) [2, 14]: 60%
Population Hoechst High Intensity Objects (%) [2, 14]: 10%
Population Membrane Permeable-Phenotype (%) [2, 14]: 38%
Population Mitochondria Different-Phenotype (%) [2, 14]: 84%
Population Mitotic Cells (%) [2, 14]: 39%
Population Normal (%) [2, 14]: 89%
Population Pyknosed Nuclei (%) [2, 14]: 26%
Population Tubulin-Different-Phenotype (%) [2, 14]: 98%
Total Cell Count [2, 14]: 105
Population Apoptotic (%) [2, 15]: 56%
Population Fragmented Nuclei (%) [2, 15]: 9%
Population Healthy Nuclei (%) [2, 15]: 58%
Population Hoechst High Intensity Objects (%) [2, 15]: 5%
Population Membrane Permeable-Phenotype (%) [2, 15]: 41%
Population Mitochondria Different-Phenotype (%) [2, 15]: 81%
Population Mitotic Cells (%) [2, 15]: 43%
Population Normal (%) [2, 15]: 94%
Population Pyknosed Nuclei (%) [2, 15]: 31%
Population Tubulin-Different-Phenotype (%) [2, 15]: 100%
Total Cell Count [2, 15]: 120
Population Apoptotic (%) [2, 16]: 72%
Population Fragmented Nuclei (%) [2, 16]: 9%
Population Healthy Nuclei (%) [2, 16]: 78%
Population Hoechst High Intensity Objects (%) [2, 16]: 4%
Population Membrane Permeable-Phenotype (%) [2, 16]: 2%
Population Mitochondria Different-Phenotype (%) [2, 16]: 10%
Population Mitotic Cells (%) [2, 16]: 27%
Population Normal (%) [2, 16]: 95%
Population Pyknosed Nuclei (%) [2, 16]: 12%
Population Tubulin-Different-Phenotype (%) [2, 16]: 10%
Total Cell Count [2, 16]: 168
Population Apoptotic (%) [2, 17]: 43%
Population Fragmented Nuclei (%) [2, 17]: 5%
Population Healthy Nuclei (%) [2, 17]: 84%
Population Hoechst High Intensity Objects (%) [2, 17]: 2%
Population Membrane Permeable-Phenotype (%) [2, 17]: 8%
Population Mitochondria Different-Phenotype (%) [2, 17]: 21%
Population Mitotic Cells (%) [2, 17]: 56%
Population Normal (%) [2, 17]: 97%
Population Pyknosed Nuclei (%) [2, 17]: 9%
Population Tubulin-Different-Phenotype (%) [2, 17]: 17%
Total Cell Count [2, 17]: 103
Population Apoptotic (%) [2, 18]: 69%
Population Fragmented Nuclei (%) [2, 18]: 18%
Population Healthy Nuclei (%) [2, 18]: 43%
Population Hoechst High Intensity Objects (%) [2, 18]: 12%
Population Membrane Permeable-Phenotype (%) [2, 18]: 35%
Population Mitochondria Different-Phenotype (%) [2, 18]: 60%
Population Mitotic Cells (%) [2, 18]: 30%
Population Normal (%) [2, 18]: 87%
Population Pyknosed Nuclei (%) [2, 18]: 37%
Population Tubulin-Different-Phenotype (%) [2, 18]: 96%
Total Cell Count [2, 18]: 157
Population Apoptotic (%) [2, 19]: 66%
Population Fragmented Nuclei (%) [2, 19]: 19%
Population Healthy Nuclei (%) [2, 19]: 39%
Population Hoechst High Intensity Objects (%) [2, 19]: 4%
Population Membrane Permeable-Phenotype (%) [2, 19]: 81%
Population Mitochondria Different-Phenotype (%) [2, 19]: 68%
Population Mitotic Cells (%) [2, 19]: 33%
Population Normal (%) [2, 19]: 95%
Population Pyknosed Nuclei (%) [2, 19]: 40%
Population Tubulin-Different-Phenotype (%) [2, 19]: 100%
Total Cell Count [2, 19]: 168
Growth Rate [3, 4]: 1
Growth Rate ([3]; 0 h, replicate number 2, timepoint 0 hours): 0
Growth Rate ([3]; 6 h, replicate number 2, timepoint 6 hours): 1
Growth Rate [3, 5]: 1
Growth Rate [3, 6]: 1
Growth Rate [3, 7]: 1
